# Laboratory results from paper PMC12410913 (Small (Weinheim an Der Bergstrasse, Germany), 2025).
# Entries after “also recorded” stand apart in the source; their conditions may differ.
# Assays:
# S. aureus ATCC 29 737 = assay: Field-emission SEM of nanonet morphology; type: cell-based; details: 40 µM peptide (100 µM E-E13 ASYM), 2 h, MHB, 37 °C
# Procedure, shortened: (§1)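 Mid‑log bacteria were diluted in MHB to OD600 0.07, then given test peptide and shaken at 120 rpm. They were pelleted at 6000 g for 6 min, PBS‑washed three times, and fixed overnight at 4 °C in 2.5% glutaraldehyde. Cells were adhered to poly‑L‑lysine coverslips, post‑fixed with 1% OsO4 for 30 min, ethanol‑dehydrated and gold‑coated. Imaging was at 15 000×, with ≥3 fields per sample. Coverage and extensiveness were scored high/moderate/low.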
# E. coli ATCC 25 922 = assay: Field-emission SEM of nanonet morphology; type: cell-based; details: 40 µM peptide (100 µM E-E13 ASYM), 2 h, MHB, 37 °C
# Procedure, shortened: as §1
# BODIPY-Cadaverine = type: binding, E. coli O111:B4 (LPS), S. aureus (LTA); details: LPS/LTA-BC complexes in 1× PBS pH 7.4, 37 °C, 30 minutes
# Procedure, shortened: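 LPS (E. coli O111:B4) or LTA (S. aureus) at 50 µg mL−1 was premixed with 5 µM BODIPY‑cadaverine in 1× PBS pH 7.4 for 30 min at room temperature in the dark. The premix was added 1:1 to two‑fold serial peptide dilutions in PBS, with polymyxin B as control, and shaken at 120 rpm. Fluorescence was read at ex 580/em 620 nm. Occupancy factor and % BC displaced came from sample fluorescence scaled between highest and lowest signals.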
# [1] = K114 fluorescence fibrillation assay with LPS or LTA; type: physicochemical, E. coli O111:B4 (LPS), S. aureus (LTA); details: 20 µM peptide, 37 °C
# Procedure, shortened: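 A 10 mM DMSO stock of K114 was diluted to 250 µM in water and mixed at once with test peptide plus LPS (E. coli O111:B4) or LTA (S. aureus), with shaking at 120 rpm. K114 fluorescence (ex 360/em 550 nm) was read at 0.5, 1 and 2 h. Results were given as % increase in signal, with a non‑fibrillating control peptide as baseline. Three repeats, mean ± SE.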
# [2] = K114 fluorescence fibrillation assay in PBS alone; type: physicochemical; details: 20 µM peptide, 1× PBS pH 7.4, 37 °C, 30 minutes
# Procedure, shortened: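 K114 was dissolved in DMSO at 10 mM and diluted to 250 µM in water. It was mixed at once with test peptide in 1× PBS pH 7.4 without LPS or LTA and shaken at 120 rpm. Fluorescence was read at ex 360/em 550 nm at 0.5, 1.0 and 2.0 h. Fibrillation was judged by signal above a non‑fibrillating control peptide.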
Sequence,"Nanonet morphology (surface coverage, extensiveness) on S. aureus (S. aureus ATCC 29 737)","Nanonet morphology (surface coverage, extensiveness) on E. coli (E. coli ATCC 25 922)",Binding to bacterial PAMPs (BC displaced from LPS or LTA) (BODIPY-Cadaverine),Fibrillation (K114 fluorescence signal) in response to LPS ([1]; 5 µg mL−1 LPS),Fibrillation (K114 fluorescence signal) upon LTA binding ([1]; 5 µg mL−1 LTA),Fibrillation (K114 fluorescence) in PBS alone [2]
EVRIKLTAKIEVR [E‐E13 ^ASYM],minimal membrane contact and low surface coverage,minimal membrane contact and low surface coverage,significantly reduced binding to bacterial PAMPs,,,
KFRFKLTAKFRFK [diF‐F13],formed nanonets similar to F‐F15 and BTT1‐3A,tighter interweaving of nanofibers on the surface of E. coli,,,,
KFRVKLTAKVRFK [F‐F13],slightly increased surface coverage on S. aureus but with less extensive nanonets,loosely trap E. coli with moderate surface coverage,,lower fibrillation in response to LPS,higher in fibrillation upon LTA binding,
KLKLKLTAKLKLK [btt1‐3A13],random aggregated structures,less extensive nanonets with low surface coverage,,,,
LKFRFKLTAKFRFKL [diF‐F15],,,,,,"spontaneously fibrillated in PBS; also recorded: significantly increased the K114 fluorescence signal, even in PBS alone"
LKFRVKLTAKVRFKL [F‐F15],extensive nanonets with moderate surface coverage,extensive nanonets with moderate surface coverage,,,,
